Source: PubChem
Runt-SMMHC FRET = inhibitors of human RUNX1 Runt domain binding to CBFb-SMMHC | Cerulean-Runt/Venus-CBFb-SMMHC FRET ratio 530/480, 1 h | actives 0.74% (n = 220,000) | inhibition, % at 20 µM | Q01196+Q13951 | AID 1434;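 active means mean inhibition across duplicate retests at 20 µM reaching about 50%, limit read from the data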;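 further: 0% = DMSO wells and 100% = wells with excess untagged CBFb-SMMHC; inhibitors lower the FRET ratio by blocking Runt binding to CBFb-SMMHC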
Runt-CBFb FRET = inhibitors of human RUNX1 Runt domain binding to CBFb | Q01196+Q13951 | actives 0.46% (n = 220,000) | inhibition, % at 20 µM | Cerulean-Runt/Venus-CBFb FRET ratio 530/480, 1 h;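 active means inhibition over about 50% at 20 µM in the single-dose screen, limit read from the data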;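 further: 0% = DMSO wells and 100% = excess unlabeled CBFb competitor control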
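Assay system: Cerulean-Runt domain / Medium: Tris 50 mM pH 7.5, KCl, K2SO4, 0.01% BSA / Timing: protein complex preformed 1 h, compound exposure 1 h, room temperature, dark / Measured by: FRET, excitation 422 nm, emission at 530 and 480 nm / Evaluation: loss of energy transfer signal / Control set: 5 µM unlabeled CBFb as full-inhibition high control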
TNF necrop inh = inhibitors of TNF-alpha induced necroptosis in Jurkat FADD-/- cells; AID 463075; activation (protection from cell death), % at 10 µM; actives 0.068% (n = 220,000); Jurkat FADD-/- TNF necroptosis rescue, ATP luminescence, 24 h; 0 = TNF only, 100 = no-TNF cells;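 active means activation, meaning protection from cell death, of at least 50% relative to plate controls; inactive means activation below 50%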;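 further: necroptosis triggered by 40 ng/mL TNF-alpha added together with compound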
Hck-Nef inh = inhibitors of human Hck kinase activated by Nef. Recombinant Hck-YEEI plus Nef, Z-Lyte FRET kinase assay. inhibition, % at 20 µM. actives 0.68% (n = 220,000);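 active means Hck-Nef kinase inhibition above about 50%, limit read from the data; inactive means inhibition below that limit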;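 further: 0% = DMSO with Hck plus Nef and 100% = Hck alone without Nef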
Target sequence (P08631 whole entry, looked up): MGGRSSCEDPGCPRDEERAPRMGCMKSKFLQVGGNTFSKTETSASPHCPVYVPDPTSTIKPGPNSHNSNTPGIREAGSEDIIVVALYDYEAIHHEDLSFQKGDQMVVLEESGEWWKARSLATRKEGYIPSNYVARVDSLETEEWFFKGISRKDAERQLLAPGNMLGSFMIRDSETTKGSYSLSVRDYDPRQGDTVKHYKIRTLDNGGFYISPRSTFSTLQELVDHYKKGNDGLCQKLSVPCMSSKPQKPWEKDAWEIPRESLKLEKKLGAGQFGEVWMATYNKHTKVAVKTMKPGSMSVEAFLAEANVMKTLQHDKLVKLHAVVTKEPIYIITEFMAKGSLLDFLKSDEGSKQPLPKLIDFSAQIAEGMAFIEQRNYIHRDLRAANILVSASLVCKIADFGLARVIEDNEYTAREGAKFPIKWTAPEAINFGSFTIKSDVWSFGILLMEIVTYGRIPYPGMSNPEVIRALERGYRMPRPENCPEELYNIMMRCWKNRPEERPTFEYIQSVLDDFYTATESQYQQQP
L929 necroptosis = blocks zVAD induced death of L929 cells; actives 0.38% (n = 220,000); L929 zVAD necroptosis rescue, ATP luminescence, 24 h; with zVAD 60 µM; viability rescue, % at 10 µM;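 active means activation, scaled between plate controls, above about 75%, limit read from the data; inactive means activation under that limit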;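 further: 0% = zVAD with DMSO and 100% = DMSO alone without zVAD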
RanGTP-Imp inh = disruptors of Ran-importin-beta complex formation – biochemical, FRET, CFP-Ran, YFP-importin-beta, homogeneous, primary screen. actives 1.1% (n = 300,000). cell-free CFP-Ran/YFP-importin-beta FRET ratio. inhibition, % (no concentration beside the values);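 active means more than half of the replicate wells show a fall in the fluorescence ratio signal beyond about 16%, limit read from the data, passing the limit was not always enough; inconclusive means exactly half of the replicate wells pass the set limit; inactive means fewer than half of replicates pass the limit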;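 further: 0% = DMSO wells and 100% = Ran loaded with GDP instead of GTP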
Hck-Nef confirm = Hck-Nef kinase inhibition, confirmation; actives 28% (n = 1,300); calls only at 10 µM; Recombinant Hck-YEEI:Nef, Z-Lyte FRET kinase assay; shares compounds with Hck-Nef inh;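 active means average inhibition of at least 50%, with Z-scores no higher than 3 in both the phospho-tyrosine peptide and fluorescence counterscreens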
Starred values were filed as active, the others as inactive. This is a sample that favours compounds with a hit; in the whole collection about 2.1% have one here.

`COc1ccccc1N1CCN(C(=O)/C=C/c2cccc([N+](=O)[O-])c2)CC1` gave Runt-SMMHC FRET -9, Runt-CBFb FRET -1, TNF necrop inh -2, Hck-Nef inh 4, L929 necroptosis 1 and RanGTP-Imp inh -2.
Screening COCCCNC(=O)c1c(N)n(/N=C/c2ccccn2)c2nc3ccccc3nc12 returned Runt-SMMHC FRET 1, Runt-CBFb FRET -1, TNF necrop inh -8, Hck-Nef inh 10, L929 necroptosis 0 and RanGTP-Imp inh 5.
`Cn1ccnc1SCC(=O)Nc1ccc2c(c1)OC(F)(F)O2` gave Runt-SMMHC FRET 3, Runt-CBFb FRET -1, TNF necrop inh -1, Hck-Nef inh 17, L929 necroptosis 2 and RanGTP-Imp inh 1.
`CCOC(=O)c1c(NC(=O)OC)sc2c1CCC2` gave Runt-SMMHC FRET 0, Runt-CBFb FRET -3, TNF necrop inh 0, Hck-Nef inh 0, L929 necroptosis 0 and RanGTP-Imp inh -1.
`COc1ccc(/C=C(\C#N)C(=O)Nc2ccc3[nH]c(=O)[nH]c3c2)cc1` gave Runt-SMMHC FRET -5, Runt-CBFb FRET -3, TNF necrop inh 0, Hck-Nef inh 71*, L929 necroptosis 0, RanGTP-Imp inh 2 and Hck-Nef confirm inactive.
Screening O=C(O)c1cccc(N2C(=O)c3cc([N+](=O)[O-])cc4cc([N+](=O)[O-])cc(c34)C2=O)c1 returned RanGTP-Imp inh 4.
For O=C(Cn1c2ccc(F)cc2c2nc3n(c(=O)c21)CCS3)Nc1ccccc1C(F)(F)F the results were Runt-SMMHC FRET -7, Runt-CBFb FRET -2, TNF necrop inh 0, Hck-Nef inh 89*, L929 necroptosis -1, RanGTP-Imp inh 1 and Hck-Nef confirm inactive.
Screening CC1(OC(=O)C2CCCC2)C(=O)C=C2C=C(c3ccsc3)OC=C2C1=O (stereo unspecified) returned Runt-SMMHC FRET 3, Runt-CBFb FRET 7, TNF necrop inh 1, Hck-Nef inh 62*, L929 necroptosis 0, RanGTP-Imp inh 1 and Hck-Nef confirm active.
`COc1ccc(/C=N/NC(=O)C(=O)Nc2ccccn2)cc1OC` gave Runt-SMMHC FRET -3, Runt-CBFb FRET -1, TNF necrop inh 0, Hck-Nef inh 1, L929 necroptosis 1 and RanGTP-Imp inh 6.
Screening O=C(N/N=C/c1coc2ccccc2c1=O)c1ccccc1 returned Runt-SMMHC FRET -2, Runt-CBFb FRET 1, TNF necrop inh 0, Hck-Nef inh 87*, L929 necroptosis 1, RanGTP-Imp inh 1 and Hck-Nef confirm inactive.
Screening CC1(C)CC(=O)C2=C(C1)OC(N)=C(C#N)C2c1ccccc1[N+](=O)[O-] (stereo unspecified) returned Runt-SMMHC FRET 91*, Runt-CBFb FRET 86*, TNF necrop inh 0, Hck-Nef inh 20, L929 necroptosis -1 and RanGTP-Imp inh 61*.
For CC(C)(CO)NC(=O)Nc1ccc(Cl)c(Cl)c1 the results were Runt-SMMHC FRET 0, Runt-CBFb FRET 1, TNF necrop inh 2, Hck-Nef inh 18, L929 necroptosis -2 and RanGTP-Imp inh 1.
Screening O=C(Cn1nc(-c2ccc3c(c2)OCCO3)ccc1=O)Nc1ccc(-n2cnnn2)cc1 returned Runt-SMMHC FRET -10, Runt-CBFb FRET -1, TNF necrop inh 3, Hck-Nef inh 52*, L929 necroptosis 4, RanGTP-Imp inh 1 and Hck-Nef confirm inactive.
For NC(=O)c1cc2ccccc2oc1=NCc1ccccc1 the results were Runt-SMMHC FRET 2, Runt-CBFb FRET -3, TNF necrop inh -2, Hck-Nef inh 5, L929 necroptosis 0 and RanGTP-Imp inh 6.
COc1cc2c(C#N)c(N3CCCC3)nc(N)c2c(N)n1 was read as Runt-SMMHC FRET -7, Runt-CBFb FRET -17, TNF necrop inh -9, Hck-Nef inh 63*, L929 necroptosis 69, RanGTP-Imp inh 1 and Hck-Nef confirm active.
`COc1cc(OC)c(/C=N/NC(=O)c2ccc(NC(C)=O)cc2)cc1Br` gave Runt-SMMHC FRET 3, Runt-CBFb FRET 2, TNF necrop inh -1, Hck-Nef inh 55*, L929 necroptosis 3, RanGTP-Imp inh 0 and Hck-Nef confirm inactive.
For O=C(O)c1ccc2c3c(cccc13)C(=O)N(c1ccccc1)C2=O the results were Runt-SMMHC FRET 120, Runt-CBFb FRET -1, TNF necrop inh -1, Hck-Nef inh 19, L929 necroptosis 0 and RanGTP-Imp inh inconclusive.
Cc1cc(S(=O)(=O)N2CCN(c3ccccc3C)CC2)ccc1F was read as Runt-SMMHC FRET -1, Runt-CBFb FRET -1, TNF necrop inh 1, Hck-Nef inh 6, L929 necroptosis -1 and RanGTP-Imp inh -2.
Screening Cc1ccc(CNc2ncccc2-c2nc3cc(Cl)ccc3o2)cc1 returned Runt-SMMHC FRET 27, Runt-CBFb FRET -1, TNF necrop inh -2, Hck-Nef inh 66*, L929 necroptosis 0, RanGTP-Imp inh -3 and Hck-Nef confirm active.
Screening O=C(CN(CCc1ccccc1)S(=O)(=O)c1ccc(Cl)cc1)N/N=C/c1ccccc1C(=O)O returned Runt-SMMHC FRET -7, Runt-CBFb FRET -5, TNF necrop inh 0, Hck-Nef inh 15, L929 necroptosis 0 and RanGTP-Imp inh 20*.
`CCc1ccc(NC(=O)COC(=O)c2ccc(Cl)c(S(=O)(=O)N3CCCCCC3)c2)cc1` gave Runt-SMMHC FRET 1, Runt-CBFb FRET 1, TNF necrop inh 1, Hck-Nef inh -1, L929 necroptosis 1 and RanGTP-Imp inh 0.
Screening CCN1/C(=C\C=C2\C(=O)N(C)C(=S)N2C)Sc2ccccc21 returned Runt-SMMHC FRET 5, Runt-CBFb FRET 15, TNF necrop inh -5, Hck-Nef inh 72*, L929 necroptosis 0, RanGTP-Imp inh 0 and Hck-Nef confirm inactive.
N=C1S/C(=C\c2ccc(-c3cccc(Cl)c3)o2)C(=O)N1c1nccs1 was read as Runt-SMMHC FRET 12, Runt-CBFb FRET 40, TNF necrop inh 1, Hck-Nef inh 51*, L929 necroptosis 11, RanGTP-Imp inh -13 and Hck-Nef confirm inactive.
Cc1ccccc1CC(=O)NCc1cccnc1 was read as RanGTP-Imp inh -4.
Screening CCC(C)Nc1nc(N)c([N+](=O)[O-])c(Nc2cc(OC)ccc2OC)n1 (stereo unspecified) returned Runt-SMMHC FRET -2, Runt-CBFb FRET -3, TNF necrop inh -14, Hck-Nef inh 52*, L929 necroptosis 23, RanGTP-Imp inh 2 and Hck-Nef confirm inactive.
